A selection: hits, their analogues and other compounds. The true share with any hit is near 1.9%.
CHRM4 antagonist = CHRM4 antagonism in calcium assay; P08173; CHO-hM4 cells, ACh EC80, Fluo-8 calcium fluorescence; inhibition, % at 3 µM; 360,000 tested, 0.73% active;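 active = inhibition above its plate's cutoff, the mean inhibition of sample wells plus 3 SD, cut at about 27% in these data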;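 note: 0% = acetylcholine EC80 with DMSO and 100% = DMSO without agonist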
Target sequence (P08173 whole entry, looked up): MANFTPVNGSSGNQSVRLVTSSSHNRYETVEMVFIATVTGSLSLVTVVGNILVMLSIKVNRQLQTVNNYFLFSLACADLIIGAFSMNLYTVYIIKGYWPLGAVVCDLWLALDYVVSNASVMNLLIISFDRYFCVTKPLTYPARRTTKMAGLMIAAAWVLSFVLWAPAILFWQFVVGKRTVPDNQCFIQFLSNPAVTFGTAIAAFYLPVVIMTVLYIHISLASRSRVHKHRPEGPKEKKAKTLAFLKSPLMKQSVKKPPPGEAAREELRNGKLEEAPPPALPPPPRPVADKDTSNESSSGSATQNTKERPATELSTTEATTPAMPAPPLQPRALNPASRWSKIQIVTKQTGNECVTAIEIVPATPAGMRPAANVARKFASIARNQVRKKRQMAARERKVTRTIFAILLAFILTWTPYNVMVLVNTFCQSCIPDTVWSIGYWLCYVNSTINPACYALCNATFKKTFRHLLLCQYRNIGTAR
CHRM5 antagonist = CHRM5 antagonism in calcium assay. CHO-hM5 cells, Fluo-8 calcium fluorescence, ACh EC80. inhibition, % at 3 µM. P08912. 360,000 tested, 0.59% active;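 active = inhibition above a per-plate cutoff, the mean of that plate's test compounds plus 3 SD, cut at about 27% in these data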;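 note: 0% = acetylcholine EC80 with DMSO and 100% = DMSO without agonist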
CHRM5 PAM = positive allosteric modulators of human muscarinic M5 receptor | P08912 | CHO-K1 hM5, Fluo-8 calcium, ACh EC20 PAM; 0% = ACh EC20, 100% = ACh EC100 | activation, % at 3 µM | 360,000 tested, 0.3% active | AID 624038;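 active = activation above the run cutoff, the mean activation of all test compounds plus 3 SD, cut at about 18% in these data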
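system = human M5 receptor in CHO-K1 cells | compound = one concentration, 3 µM final (nominal) | schedule = Post-acetylcholine fluorescence recording 140 s | signal = Fluo-8 calcium dye fluorescence, kinetic read | benchmarks = low control EC20 acetylcholine (0%), high control EC100 acetylcholine (100%) | repeats = singlicate, one well per test compound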
M4 PAM = CHRM4 positive allosteric modulation | CHO-K1 hM4/Gqi5, Fluo-8 calcium fluorescence, ACh EC20; 0% = ACh EC20, 100% = maximal ACh | 360,000 tested, 0.4% active | P08173 | AID 624126 | activation, % at 3 µM;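 active = activation above its plate's cutoff, the mean activation of sample wells plus 3 SD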
M5 ag = CHRM5 agonism in calcium assay; P08912; activation, % at 3 µM; 360,000 tested, 0.19% active; AID 624037; CHO-K1 hM5 cells, Fluo-8 calcium fluorescence; 0% DMSO wells, 100% maximal acetylcholine response;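 active = activation above the run's mean over test compounds plus 3 SD, cut at about 23% in these data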;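 note: signal is peak over basal fluorescence ratio across the kinetic read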
M4 ag = CHRM4 agonism in calcium assay | P08173 | CHO-K1 hM4/Gqi5, Fluo-8 calcium fluorescence; vehicle 0%, full acetylcholine response 100% | activation, % at 3 µM | 360,000 tested, 0.14% active | AID 624127;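 active = activation above the run mean over all test wells plus 3 SD, cut at about 32% in these data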;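 note: peak over basal fluorescence ratio per well then scaled between controls; 0% = DMSO wells and 100% = acetylcholine at EC100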
* = called active by the depositor.

Results for CC[C@H](C)Cc1cn([C@@H](CCCCN)C(=O)NCCCCCCCCCCC(=O)N2CCNCC2)nn1 ?
CHRM4 antagonist: -5; CHRM5 antagonist: 3; CHRM5 PAM: 7; M4 PAM: 3; M5 ag: -10; M4 ag: 0

What do the screens show for `N#Cc1ccc(-c2cccnc2)nc1SCc1ccc(Cl)cc1Cl`?
CHRM4 antagonist: 6; CHRM5 antagonist: 0; CHRM5 PAM: 7; M4 PAM: -5; M5 ag: -4; M4 ag: -1

Results for Cc1cc(C)c2[nH]c(C)c(CN3CCCCCC3)c(=O)c2c1 ?
CHRM4 antagonist: 15; CHRM5 antagonist: 17; CHRM5 PAM: -6; M4 PAM: -10; M5 ag: -5; M4 ag: 0

What do the screens show for `Cc1ccc(CNc2ncc(-c3ccc4c(c3)OCO4)n2C)cc1`?
CHRM4 antagonist: 28*; CHRM5 antagonist: 5; CHRM5 PAM: -12; M4 PAM: -28; M5 ag: -7; M4 ag: 0

How did CCc1nc2ccc(C(=O)NCc3ccc(OC)cc3)cn2c1N(C)Cc1ccc(OC)cc1 do in these assays?
CHRM4 antagonist: 13; CHRM5 antagonist: -1; CHRM5 PAM: -13; M4 PAM: -12; M5 ag: -3; M4 ag: 6

What do the screens show for `S=C1NC[C@H](Cc2cccc3ccccc23)N1CC1CCCCC1`?
CHRM4 antagonist: -4; CHRM5 antagonist: 5; CHRM5 PAM: 7; M4 PAM: 10; M5 ag: -1; M4 ag: 4

What do the screens show for `CCOC(=O)c1c2n(c3ccc(O)cc13)CCCCC2`?
CHRM4 antagonist: 0; CHRM5 antagonist: 2; CHRM5 PAM: -4; M4 PAM: 0; M5 ag: -2; M4 ag: 1

What do the screens show for `Cc1cccc(NC(=O)c2ccc(OCc3c(C)noc3C)cc2)c1`?
CHRM4 antagonist: 7; CHRM5 antagonist: 1; CHRM5 PAM: 2; M4 PAM: -5; M5 ag: -5; M4 ag: 3

What do the screens show for `CS(=O)(=O)N1CCCC(c2nc(-c3ccc(S(=O)(=O)NCc4ccccc4)cc3)no2)C1` (stereo not drawn)?
CHRM4 antagonist: 33*; CHRM5 antagonist: 29*; CHRM5 PAM: -16; M4 PAM: -28; M5 ag: 12; M4 ag: 26

What do the screens show for `O=C(Nc1nnc(C23CC4CC(CC(C4)C2)C3)s1)c1ccc(N2C(=O)CCC2=O)cc1`?
CHRM4 antagonist: 60*; CHRM5 antagonist: 13; CHRM5 PAM: -20; M4 PAM: -16; M5 ag: 0; M4 ag: 1

What do the screens show for `O=C(O)c1cccc(S(=O)(=O)NCCC(c2ccccc2)c2ccccc2)c1`?
CHRM4 antagonist: -26; CHRM5 antagonist: 0; CHRM5 PAM: 12; M4 PAM: 23*; M5 ag: -7; M4 ag: 1

What do the screens show for `CC(O)CC(=O)OC[C@]12CC[C@H]3[C@@](C)(CC[C@H]4C(C)(C)CCC[C@]34C)[C@@H]1CC(C1=CC(=O)OC1O)O2` (stereo partly drawn)?
CHRM4 antagonist: 64*; CHRM5 antagonist: 13; CHRM5 PAM: -3; M4 PAM: -12; M5 ag: 0; M4 ag: 3

What do the screens show for `CN(C)CCNc1nc2sc3c(c2c(=O)n1CCc1ccccc1)CCCCC3`?
CHRM4 antagonist: 31*; CHRM5 antagonist: 17; CHRM5 PAM: -19; M4 PAM: -13; M5 ag: 8; M4 ag: 19

Results for N=C(N)SCC1=CCS(=O)(=O)C1 ?
CHRM4 antagonist: 21; CHRM5 antagonist: 31*; CHRM5 PAM: -20; M4 PAM: -9; M5 ag: -2; M4 ag: 19

What do the screens show for `O=C(CSc1nnc(C2CC2)n1Cc1ccccc1)c1cc2ccccc2o1`?
CHRM4 antagonist: -5; CHRM5 antagonist: -5; CHRM5 PAM: 9; M4 PAM: -3; M5 ag: -13; M4 ag: 1

What do the screens show for `CCN(C(=O)COC(=O)c1cc2ccccc2cc1OC)c1c(N)n(Cc2ccccc2)c(=O)[nH]c1=O`?
CHRM4 antagonist: -13; CHRM5 antagonist: 11; CHRM5 PAM: 1; M4 PAM: 22*; M5 ag: -1; M4 ag: 1

Results for O=c1[nH]c(C2CCN(S(=O)(=O)c3ccc4c(c3)OCCO4)CC2)nc2c1nnn2Cc1ccc(F)cc1 ?
CHRM4 antagonist: 48*; CHRM5 antagonist: 14; CHRM5 PAM: -1; M4 PAM: -19; M5 ag: -1; M4 ag: 0

Results for OC(CNCC#Cc1ccccc1)c1ccccc1 (stereo not drawn) ?
CHRM4 antagonist: -8; CHRM5 antagonist: 5; CHRM5 PAM: 0; M4 PAM: 0; M5 ag: -1; M4 ag: 1

Results for Cc1c(C(=O)NCc2ccc3c(c2)OCO3)oc2ccc(Br)cc12 ?
CHRM4 antagonist: 2; CHRM5 antagonist: 12; CHRM5 PAM: -6; M4 PAM: 3; M5 ag: -3; M4 ag: -1

How did Cn1cc(C(=O)N2CCN(c3ccccn3)CC2)c(=O)c2cc(S(=O)(=O)N3CCOCC3)ccc21 do in these assays?
CHRM4 antagonist: -7; CHRM5 antagonist: -4; CHRM5 PAM: 20*; M4 PAM: 8; M5 ag: -2; M4 ag: 1

How did COc1ccc(C2=NOC(Cn3nc(C(=O)NCc4ccccc4OC)cc3-c3ccccc3)C2)cc1 (stereo not drawn) do in these assays?
CHRM4 antagonist: 30*; CHRM5 antagonist: 20; CHRM5 PAM: -37; M4 PAM: -12; M5 ag: 2; M4 ag: 19

What do the screens show for `N/C(Cc1ccccc1Sc1ccccc1)=N\O`?
CHRM4 antagonist: -1; CHRM5 antagonist: 11; CHRM5 PAM: -7; M4 PAM: 4; M5 ag: 0; M4 ag: 2

What do the screens show for `CCOC(=O)Cn1c2c(c(=N)c3c1CCC3)CCC2`?
CHRM4 antagonist: 9; CHRM5 antagonist: -6; CHRM5 PAM: 4; M4 PAM: 0; M5 ag: -4; M4 ag: 0

Results for Cc1cccc2c3c([nH]c12)CCN(C)C3 ?
CHRM4 antagonist: -8; CHRM5 antagonist: 1; CHRM5 PAM: -5; M4 PAM: 2; M5 ag: -6; M4 ag: 0

How did C(=Cc1c[nH]c2ccccc12)c1ccc2ccccc2n1 do in these assays?
CHRM4 antagonist: 1; CHRM5 antagonist: 8; CHRM5 PAM: -7; M4 PAM: -10; M5 ag: 19; M4 ag: 36*

How did Nc1ccc2nc3c(=O)n(C4CCCCC4)c(=O)[nH]c3nc2c1 do in these assays?
CHRM4 antagonist: 21; CHRM5 antagonist: 35*; CHRM5 PAM: -40; M4 PAM: -42; M5 ag: 133*; M4 ag: 70*

Results for O=C(Nc1cccc(-n2cnnn2)c1)c1ccc(Cl)cc1Cl ?
CHRM4 antagonist: 10; CHRM5 antagonist: 11; CHRM5 PAM: -9; M4 PAM: 0; M5 ag: -3; M4 ag: 1

Bioassay records as filed in PubChem BioAssay.
